Calls of active or inactive are those of the source. The rule behind the calls is not given here.
Experiments:
Rattus norvegicus [1] = assay: Effect on locomotor activity in Wistar rat up to 100 mg/kg, po by open field test; type: ADME, organism-based; details: in vivo
[2] = Lipophilicity, log D of the compound at pH 7.4; type: physicochemical; details: buffer
[3] = Metabolic stability in human hepatocytes after 30 mins by LC-MS/MS analysis; type: ADME, cell-based, Hepatocyte; details: read-out: Stability
[4] = Mutagenicity in Salmonella typhimurium TA1537 in presence of metabolic activation by Ames test; type: toxicity; details: salmonella enterica subsp. enterica serovar typhimurium
[5] = AUCt in Beagle dog at 3 mg/kg, po by LC-MS/MS analysis; type: ADME, organism-based, Canis lupus familiaris; details: in vivo
[6] = AUC (0 to 24 hrs) in Wistar rat at 3 mg/kg, po by LC-MS/MS analysis; type: ADME, organism-based; set-up: dose 3 mg/kg, time < 24 hr, route oral; details: in vivo
Procedure, shortened: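 Fasted male Wistar rats; compound in water for injection, given i.v. (2 mL/kg) or p.o. (10 mL/kg). Plasma exposure measured as AUC0-24hr.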

[7] = Metabolic stability in monkey liver microsomes in presence of NADPH after 30 mins by LC-MS/MS analysis; type: ADME, Macaca mulatta, Microsome; details: rhesus monkey, read-out: Stability
Rattus norvegicus [8] = assay: Induction of wake promoting activity in orexin-B-saporin lesioned Wistar rat assessed as increase in wake time at 10 to 30 mg/kg, po dosed 15 mins before start of dark phase; type: functional, organism-based
Procedure, shortened: (§1)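 Rats carried epidural frontal-cortex EEG screws, nuchal EMG leads, and bilateral lateral hypothalamic orexin-B-saporin (490 ng/0.8 µl). After at least 3 weeks' recovery, they were dosed 15 min before lights-off in a crossover design with a 1-week washout. Wake, NREM and REM time was totalled over 3 h. DREM was scored as REM after ≥60 s wake. Dunnett's test was used.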

PBL = assay: Clastogenic activity in human peripheral blood lymphocytes by chromosomal aberration test; type: toxicity, cell-based
[9] = Clearance in Wistar rat at 1 mg/kg, iv by LC-MS/MS analysis; type: ADME, organism-based; details: in vivo
Procedure, shortened: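 Fasted male Wistar rats dosed i.v. in water for injection at 2 mL/kg. Clearance and half-life derived from the i.v. plasma profile.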

Cytochrome P450 2C9 = Cytochrome P450 2C9 (Homo sapiens, UniProt P11712); assay: Inhibition of CYP2C9 (unknown origin); type: ADME
[10] = Respiratory toxicity in Wistar rat up to 90 mg/kg, po; type: organism-based; details: in vivo
Procedure, shortened: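 Respiratory safety was evaluated in rats given single oral doses of 10, 30 and 90 mg/kg.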

[11] = Metabolic stability in human liver microsomes in presence of NADPH after 30 mins by LC-MS/MS analysis; type: ADME, Microsome; details: read-out: Stability
[12] = Volume of distribution in Beagle dog at 1 mg/kg, iv by LC-MS/MS analysis; type: ADME, organism-based, Canis lupus familiaris; details: in vivo
Cytochrome P450 2E1 = Cytochrome P450 2E1 (Homo sapiens, UniProt P05181); assay: Inhibition of CYP2E1 (unknown origin); type: ADME
[13] = Clearance in Beagle dog at 1 mg/kg, iv by LC-MS/MS analysis; type: ADME, organism-based, Canis lupus familiaris; details: in vivo
[14] = Mutagenicity in Salmonella typhimurium TA98 in presence of metabolic activation by Ames test; type: toxicity; details: salmonella enterica subsp. enterica serovar typhimurium
[15] = Dissociation constant, pKa1 of the compound by potentiometric titration assay; type: physicochemical
[16] = Ratio of drug uptake in Wistar rat brain to plasma at 3 mg/kg, po by LC-MS/MS analysis; type: ADME, organism-based; details: brain and plasma, read-out: BPR
Procedure, shortened: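 Fasted male Wistar rats were dosed orally with water for injection as the vehicle. Total brain and plasma concentrations were measured at 1 h after dosing and expressed as a ratio.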

[17] = Volume of distribution at steady state in Wistar rat at 3 mg/kg, po or 1 mg/kg, iv by LC-MS/MS analysis; type: ADME, organism-based; details: Wistar, in vivo, read-out: Vdss
Procedure, shortened: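 Fasted male Wistar rats were dosed orally and intravenously, with water for injection as the vehicle for both routes, at dosing volumes of 10 mL/kg p.o. and 2 mL/kg i.v.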

[18] = Dissociation constant, pKa2 of the compound by potentiometric titration assay; type: physicochemical
[19] = Fraction unbound in dog plasma at 1 uM by equilibrium dialysis; type: ADME, cell-free, Canis lupus familiaris
Procedure, shortened: (§2)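 Rapid equilibrium dialysis of fresh rat, dog or human plasma at a compound concentration of 1.0 µM. Unbound fraction reported as a percentage.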

[20] = Toxicity in dog assessed as effect on body temperature at 10 to 25 mg/kg, po; type: organism-based, Canis lupus familiaris; details: in vivo
Procedure, shortened: (§3)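 Male dogs received oral doses of 10, 18 and 25 mg/kg. Body weight, body temperature, blood pressure, heart rate and ECG were monitored.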

[21] = Fraction unbound in rat brain at 1 uM by equilibrium dialysis; type: ADME, tissue-based
Rattus norvegicus [22] = assay: Induction of wake promoting activity in orexin-B-saporin lesioned Wistar rat assessed as decrease in REM sleep time at 10 to 30 mg/kg, po dosed 15 mins before start of dark phase; type: functional, organism-based; procedure, shortened: as §1
CHO-K1 = assay: Induction of phospholipidosis in CHOK1 cells up to 300 uM incubated for 24 hrs by fluorescent-labeled phospholipid probe NBD-PE based fluorescence assay; type: cell-based, Cricetulus griseus; details: chinese hamster, cho-k1, 24 h
Rattus norvegicus [23] = assay: In vivo receptor occupancy at histamine 3 receptor in Wistar rat frontal cortex at 1 to 3 mg/kg, po after measured after 4 to 6 hrs by LC-MS/MS analysis relative to control; type: functional
[24] = Solubility in water; type: physicochemical
[25] = Tmax in Beagle dog at 3 mg/kg, po or 1 mg/kg, iv by LC-MS/MS analysis; type: ADME, organism-based, Canis lupus familiaris; details: in vivo
[26] = Fraction unbound in human plasma at 1 uM by equilibrium dialysis; type: ADME, cell-free; procedure, shortened: as §2
[27] = Mutagenicity in Salmonella typhimurium TA100 in presence of metabolic activation by Ames test; type: toxicity; details: salmonella enterica subsp. enterica serovar typhimurium
Procedure, shortened: (§4)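 Reverse-mutation test in Salmonella typhimurium TA1537, TA1535, TA98 and TA100 and in E. coli WP2 uvrA, run with and without metabolic activation.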

Rattus norvegicus [28] = assay: In vivo inverse agonist activity at histamine 3 receptor in rat assessed as inhibition of RAMH-induced dipsogenia at 0.3 to 10 mg/kg, po measured after 3 days; type: functional, organism-based
Procedure, shortened: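 Male rats were dosed orally with 0.3, 0.5, 0.7, 1, 3 or 10 mg/kg (vehicle 1 mL/kg), then given (R)-α-methylhistamine 2.5 mg/kg s.c. Read-out was water intake (mL), reported as mean ± SEM.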

Rattus norvegicus [29] = assay: Effect on accumbal dopamine levels in Wistar rat at 100 mg/kg, po by microdialysis; type: ADME, organism-based; details: in vivo
[30] = Mutagenicity in Salmonella typhimurium TA1535 in absence of metabolic activation by Ames test; type: toxicity; details: salmonella enterica subsp. enterica serovar typhimurium
[31] = Metabolic stability in dog liver microsomes in presence of NADPH after 30 mins by LC-MS/MS analysis; type: ADME, Canis lupus familiaris, Microsome; details: read-out: Stability
[32] = Toxicity in Wistar rat up to 100 mg/kg, po by Irwin's test; type: organism-based; details: in vivo
Procedure, shortened: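 CNS safety was screened with a modified Irwin's test at oral doses up to 100 mg/kg.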

[33] = Toxicity in dog assessed as effect on heart rate at 10 to 25 mg/kg, po; type: organism-based, Canis lupus familiaris; details: in vivo; procedure, shortened: as §3
[34] = Mutagenicity in Escherichia coli WP2 in absence of metabolic activation by Ames test; type: toxicity; procedure, shortened: as §4
Rattus norvegicus [35] = assay: Induction of wake promoting activity in orexin-B-saporin lesioned Wistar rat assessed as decrease in number of direct REM sleep onset episodes at 10 to 30 mg/kg, po dosed 15 mins before start of dark phase; type: functional, organism-based; procedure, shortened: as §1

Sequence of Cytochrome P450 2E1 (P05181 whole entry): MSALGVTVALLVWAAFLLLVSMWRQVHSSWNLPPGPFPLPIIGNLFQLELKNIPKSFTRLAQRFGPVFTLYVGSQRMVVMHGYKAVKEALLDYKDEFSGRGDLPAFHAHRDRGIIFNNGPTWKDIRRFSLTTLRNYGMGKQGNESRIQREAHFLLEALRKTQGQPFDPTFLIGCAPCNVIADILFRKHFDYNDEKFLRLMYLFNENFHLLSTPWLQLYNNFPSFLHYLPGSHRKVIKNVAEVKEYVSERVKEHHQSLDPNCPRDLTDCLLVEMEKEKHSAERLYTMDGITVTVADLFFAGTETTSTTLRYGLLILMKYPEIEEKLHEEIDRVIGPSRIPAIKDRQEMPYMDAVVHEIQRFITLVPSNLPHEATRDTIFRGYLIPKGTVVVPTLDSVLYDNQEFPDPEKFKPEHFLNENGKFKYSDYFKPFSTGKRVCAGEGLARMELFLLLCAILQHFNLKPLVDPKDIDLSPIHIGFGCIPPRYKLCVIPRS
Sequence of Cytochrome P450 2C9 (P11712 whole entry): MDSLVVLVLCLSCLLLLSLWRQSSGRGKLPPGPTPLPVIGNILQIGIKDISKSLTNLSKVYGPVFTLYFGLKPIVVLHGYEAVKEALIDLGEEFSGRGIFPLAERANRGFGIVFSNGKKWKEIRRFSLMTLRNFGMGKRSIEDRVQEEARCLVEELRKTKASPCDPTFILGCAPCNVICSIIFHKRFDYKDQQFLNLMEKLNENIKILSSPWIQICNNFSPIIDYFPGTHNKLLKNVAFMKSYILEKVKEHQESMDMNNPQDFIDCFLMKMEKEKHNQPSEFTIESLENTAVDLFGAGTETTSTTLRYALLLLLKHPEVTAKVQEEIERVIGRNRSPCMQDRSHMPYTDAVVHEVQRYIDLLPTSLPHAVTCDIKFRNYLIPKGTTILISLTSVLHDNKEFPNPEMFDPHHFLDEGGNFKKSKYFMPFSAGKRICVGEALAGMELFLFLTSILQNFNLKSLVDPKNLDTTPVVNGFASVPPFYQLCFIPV

SMILES: Cl.Cl.O=C(CN1CCOCC1)Nc1ccc(OC2CCN(C3CCC3)CC2)cc1
- Activity (Rattus norvegicus [1]): Non-Toxic
- logD [2]: 0.4
- remaining at 0.5 h [3]: < 5%
- Activity [4]: Non-Toxic
- AUC(0-t) [5]: 1120 ng·h/mL
- AUC(0-t) at 24 h [6]: 626 ng·h/mL
- remaining at 0.5 h [7]: 35%
- Activity (Rattus norvegicus [8]): Active
- Activity (PBL): Non-Toxic
- clearance [9]: 63 mL/min/kg
- IC50 (Cytochrome P450 2C9): > 45 µM
- Activity [10]: Non-Toxic
- remaining at 0.5 h [11]: < 5%
- Vd [12]: 5.2 L/kg
- IC50 (Cytochrome P450 2E1): > 10 µM
- clearance [13]: 36 mL/min/kg
- Activity [14]: Non-Toxic
- pKa [15]: 8.5
- Kp [16]: 0.93
- Vd [17]: 5 L/kg
- pKa [18]: 4.9
- fraction unbound at 1 µM [19]: 0.52
- Activity [20]: Non-Toxic
- fraction unbound at 1 µM [21]: 0.57
- Activity (Rattus norvegicus [22]): Active
- Activity (CHO-K1): Non-Toxic
- Occ (Rattus norvegicus [23]): 50%
- solubility [24]: 730 mg/mL
- Tmax [25]: 15 to 60 min
- fraction unbound at 1 µM [26]: 0.7
- Activity [27]: Non-Toxic
- inhibition (Rattus norvegicus [28]): Active
- Activity (Rattus norvegicus [29]): Non-Toxic
- Activity [30]: Non-Toxic
- remaining at 0.5 h [31]: 13%
- Activity [32]: Non-Toxic
- Activity [33]: Non-Toxic
- Activity [34]: Non-Toxic
- Activity (Rattus norvegicus [35]): Active

From ChEMBL document CHEMBL4368912, “Discovery and Development of N-[4-(1-Cyclobutylpiperidin-4-yloxy)phenyl]-2-(morpholin-4-yl)acetamide Dihydrochloride (SUVN-G3031): A Novel, Potent, Selective, and Orally Active Histamine H3 Receptor Inverse Agonist with Robust Wake-Promoting Activity” (J Med Chem, 2019)
